Shown are actives, neighbours in structure and some others; about 3% of the full set was active somewhere.
MC4R antagonist – human MC4R antagonism in cAMP assay; AID 540295; actives 0.48% (n = 360,000); MC4R-expressing cells, MTII-stimulated cAMP, LANCE TR-FRET; inhibition, % at 6.5 µM; P32245;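 active = inhibition above its plate's cutoff, the mean of tested wells on that plate plus 3 SD, cut at about 29% in these data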;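 note: 0% = Melanotan II alone and 100% = Melanotan II plus saturating MCL0020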
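Assay system: human MC4R-expressing U2OS cells; reagent: Melanotan II stimulation of cells; dosing: 6.5 µM single dose; timing: compound 30 min, challenge 1 h, detection 1 h; signal: TR-FRET cAMP assay; replicates: one well per compound, no replicates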
PfG6PD inh – PfG6PD (Plasmodium falciparum) enzyme inhibition | PfGluPho enzyme, NADPH resazurin-diaphorase fluorescence | inhibition, % at 20 µM | actives 0.78% (n = 350,000) | AID 504690;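 active = inhibition reaching at least a set limit at 20 µM in the primary screen, cut at about 59% in these data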;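 note: 0% = DMSO wells with substrate and 100% = DMSO wells lacking glucose-6-phosphate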
Beta2AR agonist – agonists of human beta-2 adrenergic receptor inducing internalization. P07550. Am2.2-beta2AR cells, FAP receptor internalization, flow cytometry. response, % (test concentration not listed). actives 0.43% (n = 340,000). AID 504454;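 active = response above a set limit, near 3 SD of response in nonfluorescent compounds, cut at about 42% in these data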
MC4R ag barr – activates human MC4R beta-arrestin recruitment; activation, % at 8.9 µM; U2OS MC4R beta-arrestin complementation, luminescence; percent of melanotan II response, DMSO zero; actives 0.98% (n = 360,000);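 active = activation above a per-plate cutoff, the mean activation of sample wells on that plate plus 3 SD, cut at about 8% in these data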
ABHD5 PLIN5 PPI – ABHD5-PLIN5 protein interaction inhibition; Q00G26+Q8WTS1; Split G. princeps luciferase complementation, luminescence, 4 h; inhibition, % at 4 µM; actives 0.78% (n = 360,000);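 active = inhibition above the mean inhibition across every tested compound plus 3 SD, cut at about 22% in these data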;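 note: 0% = DMSO only wells and the 100% control is not disclosed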
Target sequence (Q00G26 whole entry, looked up): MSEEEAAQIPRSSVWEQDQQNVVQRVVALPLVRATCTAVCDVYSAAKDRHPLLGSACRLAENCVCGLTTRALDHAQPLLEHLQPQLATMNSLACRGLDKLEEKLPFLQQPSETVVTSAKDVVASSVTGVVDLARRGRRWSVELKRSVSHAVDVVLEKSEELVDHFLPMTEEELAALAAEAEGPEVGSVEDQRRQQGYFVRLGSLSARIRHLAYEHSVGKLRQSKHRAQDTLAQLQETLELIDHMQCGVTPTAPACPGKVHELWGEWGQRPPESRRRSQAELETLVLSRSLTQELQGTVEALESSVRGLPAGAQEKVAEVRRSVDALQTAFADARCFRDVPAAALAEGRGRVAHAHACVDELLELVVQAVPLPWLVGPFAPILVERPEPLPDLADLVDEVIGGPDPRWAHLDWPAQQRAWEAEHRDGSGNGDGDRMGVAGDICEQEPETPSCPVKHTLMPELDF
Target sequence (Q8WTS1 whole entry, looked up): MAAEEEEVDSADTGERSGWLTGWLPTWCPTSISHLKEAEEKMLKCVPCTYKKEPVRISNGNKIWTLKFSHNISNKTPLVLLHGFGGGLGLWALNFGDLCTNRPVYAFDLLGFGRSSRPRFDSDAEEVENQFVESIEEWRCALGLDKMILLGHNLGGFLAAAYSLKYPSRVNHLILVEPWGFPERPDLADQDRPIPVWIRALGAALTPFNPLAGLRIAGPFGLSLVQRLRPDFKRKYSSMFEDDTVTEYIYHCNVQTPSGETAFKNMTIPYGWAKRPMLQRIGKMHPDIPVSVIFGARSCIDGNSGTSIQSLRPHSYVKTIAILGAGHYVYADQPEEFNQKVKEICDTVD
PfG6PD confirm – PfG6PD inhibition, single-dose confirmed | shares compounds with PfG6PD inh | recombinant PfGluPho, NADPH-diaphorase-resazurin fluorescence | inhibition, % at 20 µM | actives 34% (n = 2,400) | AID 504753;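 active = inhibition of at least 50% at 20 µM in any single replicate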;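 note: 0% = DMSO with substrate and 100% = DMSO lacking glucose-6-phosphate substrate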
Diaph ctr 10uM – inhibits diaphorase or oxidizes, flagging false PfG6PD hits; shares compounds with PfG6PD inh; inhibition, % at 20 µM; AID 504862; actives 39% (n = 820); diaphorase-coupled resazurin reduction, fluorescence, NADPH 10 uM;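 active = average inhibition reaching 50% or more with the compound at 20 µM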;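 note: resorufin red fluorescence formed as diaphorase reduces resazurin using NADPH; 0% = DMSO with enzyme and 100% = DMSO without enzyme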
Diaph ctr 30uM – diaphorase inhibition or oxidation at 30 uM NADPH; shares compounds with PfG6PD inh; Diaphorase/resazurin coupled assay, resorufin fluorescence; inhibition, % at 20 µM; actives 29% (n = 820);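 active = inhibition averaging 50% or more, tested at 20 µM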;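 note: 0% = DMSO with enzyme and 100% = DMSO wells lacking diaphorase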
* marks the source's active call; other numbers are inactive results.

`Cc1cc(NC(=S)N(CCCN2CCOCC2)Cc2ccco2)ccc1Cl` gave MC4R antagonist 3, PfG6PD inh 2, Beta2AR agonist 0, MC4R ag barr -4 and ABHD5 PLIN5 PPI 3.
`CCc1ccc(S(=O)(=O)Nc2cc(SCC(=O)O)c(O)c3ccccc23)cc1` gave MC4R antagonist -9, PfG6PD inh 89*, Beta2AR agonist 13, MC4R ag barr -2, ABHD5 PLIN5 PPI 3, PfG6PD confirm 81*, Diaph ctr 10uM 34 and Diaph ctr 30uM 21.
`CC1CCCC(C)N1CCCNC(=O)c1ccc2c(c1)NC(=O)c1ccccc1S2` (centres undefined) gave MC4R antagonist -2, PfG6PD inh 8, Beta2AR agonist 13, MC4R ag barr -2 and ABHD5 PLIN5 PPI 4.
Screening COc1ccc(C(=O)Nc2cc(C)c(NC(=O)c3ccccn3)cn2)cc1 returned MC4R antagonist 13, PfG6PD inh 67*, Beta2AR agonist -3, MC4R ag barr -1, ABHD5 PLIN5 PPI 7 and PfG6PD confirm 19.
Screening O=C(NCc1ccc(-c2nc3ccccc3s2)cc1)c1ccco1 returned MC4R antagonist 0, PfG6PD inh -3, Beta2AR agonist -4, MC4R ag barr -1 and ABHD5 PLIN5 PPI 3.
`Cc1cc(C)c2c(n1)sc1c(N3CCCCC3)ncnc12` gave MC4R antagonist 17, PfG6PD inh 70*, Beta2AR agonist 17, MC4R ag barr 1, ABHD5 PLIN5 PPI -8 and PfG6PD confirm 0.
Screening CCS(=O)(=O)c1cc([N+](=O)[O-])c(Sc2ccccc2NC(C)=O)s1 returned MC4R antagonist 6, PfG6PD inh 62*, Beta2AR agonist 7, MC4R ag barr -1, ABHD5 PLIN5 PPI -8 and PfG6PD confirm -8.
For O=C(CCc1ccc(O)c(O)c1)N/N=C/c1ccc2c(c1)OCO2 the results were MC4R antagonist 3, PfG6PD inh 62*, Beta2AR agonist 7, MC4R ag barr -1, ABHD5 PLIN5 PPI 12 and PfG6PD confirm 34.
`CCOC(=O)c1c(CN2CCN(C)CC2)n(-c2ccccc2)c2cc(Br)c(O)cc12` gave MC4R antagonist 4, PfG6PD inh 19, Beta2AR agonist 28, MC4R ag barr 2 and ABHD5 PLIN5 PPI 15.
Screening O=C(Nc1sc2c(c1C(=O)O)CCCCC2)c1ccccc1 returned MC4R antagonist 3, PfG6PD inh 80*, Beta2AR agonist 17, MC4R ag barr -2, ABHD5 PLIN5 PPI -2 and PfG6PD confirm 35.
For CC(=O)Nc1cc(-c2cccc(C(=O)NCCO)c2)cn2c(-c3ccc(F)cc3)cnc12 the results were MC4R antagonist 23, MC4R ag barr 3 and ABHD5 PLIN5 PPI 2.
Screening COC1C=CC=C(C)C(=O)NC2=CC(=O)C(N)=C(CC(C)CC(OC)C(O)C(C)C=C(C)C1OC(N)=O)C2=O (centres undefined) returned MC4R antagonist -26, PfG6PD inh -40, Beta2AR agonist -4, MC4R ag barr -3 and ABHD5 PLIN5 PPI -12.
For COc1cc(N)c2ncccc2c1OC the results were MC4R antagonist 1, PfG6PD inh 70*, Beta2AR agonist 3, MC4R ag barr -2, ABHD5 PLIN5 PPI -9, PfG6PD confirm 74*, Diaph ctr 10uM 22 and Diaph ctr 30uM 8.
For CCc1cc(-c2n[nH]c(C)c2-c2ccccc2Cl)c(O)cc1OC the results were MC4R antagonist 4, PfG6PD inh 98*, Beta2AR agonist 11, MC4R ag barr 2, ABHD5 PLIN5 PPI -13, PfG6PD confirm 51*, Diaph ctr 10uM 55* and Diaph ctr 30uM 34.
Screening O=C(Nc1ccc(Br)cc1)C1CCCN(C2=NS(=O)(=O)c3ccccc32)C1 (centres undefined) returned MC4R antagonist 7, PfG6PD inh -7, Beta2AR agonist 1, MC4R ag barr 0 and ABHD5 PLIN5 PPI 4.
`CC(=O)OCC(=O)C1(O)CCC2C3CC(C)C4=CC(=O)C=CC4(C)C3=CCC21C` (centres undefined) gave MC4R antagonist 3, PfG6PD inh 61*, Beta2AR agonist 1, MC4R ag barr -2, ABHD5 PLIN5 PPI 0 and PfG6PD confirm 40.
COc1ccc(/C=N/Nc2cc(C)nc3c(C)cccc23)cc1 was read as MC4R antagonist -10, PfG6PD inh 76*, Beta2AR agonist 37, MC4R ag barr 0, ABHD5 PLIN5 PPI 4 and PfG6PD confirm 33.
For COC(=O)c1cn(NC(=O)/C=C/c2cc(OC)ccc2OC)c(=O)c2ccccc12 the results were MC4R antagonist -5, PfG6PD inh -2, Beta2AR agonist -5, MC4R ag barr -1 and ABHD5 PLIN5 PPI 5.
`Cc1cccc(/C=N\NC(=O)c2sccc2-n2cccc2)c1` gave MC4R antagonist 6, PfG6PD inh 71*, Beta2AR agonist 7, MC4R ag barr 1, ABHD5 PLIN5 PPI -5 and PfG6PD confirm 42.
Screening O=C(Cc1ccccc1Cl)NCc1cccnc1 returned MC4R antagonist 0, PfG6PD inh 0, Beta2AR agonist 7, MC4R ag barr -2 and ABHD5 PLIN5 PPI -1.
COc1ccccc1NC(=O)c1cc2ccccc2o1 was read as MC4R antagonist 2, PfG6PD inh 30, Beta2AR agonist -5, MC4R ag barr 0 and ABHD5 PLIN5 PPI 6.
COc1ccc(C2=NS(=O)(=O)N(C)C(C(=O)NCc3ccc4c(c3)OCO4)=C2)cc1OC was read as MC4R antagonist 15, PfG6PD inh 14, Beta2AR agonist -3, MC4R ag barr 0 and ABHD5 PLIN5 PPI -2.
`CCC(=O)N1CCN(c2ccc(NC(=O)c3cc4ccccc4o3)cc2Cl)CC1` gave MC4R antagonist 2, PfG6PD inh 118*, Beta2AR agonist 28, MC4R ag barr 3, ABHD5 PLIN5 PPI -20, PfG6PD confirm 84*, Diaph ctr 10uM 72* and Diaph ctr 30uM 61*.
Screening Cc1cc(C(=O)Nc2ccc(Cl)cc2)n(-c2ccccc2)n1 returned MC4R antagonist 6, PfG6PD inh 9, Beta2AR agonist -4, MC4R ag barr -1 and ABHD5 PLIN5 PPI -2.
Screening O=c1c2cnn(-c3ccc(F)cc3)c2ncn1Cc1cccnc1 returned MC4R antagonist 9, PfG6PD inh -29, Beta2AR agonist 2, MC4R ag barr 0 and ABHD5 PLIN5 PPI -2.
